Reference: publication PMC8958509 (Journal of Medicinal Chemistry, 2022)
Blank lines part the entries; values can stand above or below the compound they belong to.

What was measured:
[1] = test system: H. pylori contemporary clinical isolates; assay: MIC against contemporary clinical isolates; format: cell-based, Helicobacter pylori
[2] = test system: C. difficile contemporary clinical isolates; assay: MIC against contemporary clinical isolates; format: cell-based, Clostridioides difficile
[3] = test system: G. vaginalis contemporary clinical isolates; assay: MIC against contemporary clinical isolates; format: cell-based, Gardnerella vaginalis
[4] = test system: H. pylori MMX 3719; assay: Spontaneous resistance frequency and MPC; format: cell-based, Helicobacter pylori
[5] = test system: C. difficile MMX 4381; assay: Spontaneous resistance frequency and MPC; format: cell-based, Clostridioides difficile
[6] = test system: G. Vaginalis MMX 5973; assay: Spontaneous resistance frequency and MPC; format: cell-based, Gardnerella vaginalis
[7] = Tissue distribution; format: in vivo, Sprague–Dawley rats
[8] = test system: H. pylori SS1 (CagA+, VacA+); assay: Mouse H. pylori infection model; format: in vivo, C57/BL6 mice; conditions: 45 mg/kg bid oral, 7 days, day 7
In short: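 Male C57/BL6 mice (20-25 g) received 0.25 mL gavage inocula on three days (6.40, 6.90, 7.15 log₁₀ CFU). Inocula were 5-day Columbia laked-horse-blood-agar growth suspended in saline to OD530 1.5-2.0. From 7 days post-inoculation, test compound, controls or vehicle were dosed bid by gavage for 7 days. Stomach CFU were counted ~18-20 h post-dose on Dent-supplemented plates (microaerobic, 37 °C, 6-7 days); LOQ <2.35 log₁₀ CFU/stomach.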

[9] = test system: C. difficile UNT103-1 (VA11); assay: Hamster C. difficile infection model; format: in vivo, Golden Syrian hamsters
In short: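 Male Golden Syrian hamsters (80-90 g), singly housed, were infected orally by gavage three times with a sporulation-medium culture diluted to OD600 1 (~1.0 × 10^9 CFU/mL). […] Starting 18 h later (day 2), test compound, comparators or vehicle were given QD by oral gavage for 5 days. Survival was monitored through day 21.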

[10] = test system: clinical isolates of H. pylori, C. difficile, and G. vaginalis; assay: MIC against contemporary clinical isolates; format: cell-based
[11] = test system: H. pylori Rif-resistant, Mtz-resistant strains; assay: MIC comparison, H. pylori resistant mutant panel; format: cell-based, Helicobacter pylori
[12] = H. pylori isolates China (N = 49)
[13] = C. difficile isolates China (N = 46)
[14] = C. difficile isolates USA (N = 50)
[15] = H. pylori MMX 3719, conc. 0.5 μg/mL
[16] = H. pylori MMX 3719, conc. 1 μg/mL
[17] = H. pylori MMX 3719, conc. 2 μg/mL
[18] = H. pylori MMX 3719, conc. 4 μg/mL
[19] = C. difficile MMX 4381, conc. 1 μg/mL
[20] = C. difficile MMX 4381, conc. 2 μg/mL
[21] = C. difficile MMX 4381, conc. 4 μg/mL
[22] = G. Vaginalis MMX 5973, conc. 0.5 μg/mL
[23] = G. Vaginalis MMX 5973, conc. 1 μg/mL
[24] = G. Vaginalis MMX 5973, conc. 2 μg/mL
[25] = G. Vaginalis MMX 5973, conc. 4 μg/mL

Structure (SMILES): CO[C@H]1/C=C/O[C@@]2(C)Oc3c(C)c(O)c4c(c3C2=O)C2=NC3(CCN(CCn5c([N+](=O)[O-])cnc5C)CC3)NC2=C(NC(=O)/C(C)=C\C=C\[C@H](C)[C@H](O)[C@@H](C)[C@@H](O)[C@@H](C)[C@H](OC(C)=O)[C@@H]1C)C4=O [Compound 10, 4-Deoxy-3,4-[2-spiro-[1-[2-(2-methyl-5-nitro-imidazol-1-yl)ethyl]-piperidin-4-yl]]-(1H)-imidazo-(2,5-dihydro)rifamycin S]
MIC range [1, 12]: ≤0.002 to 1 µg/mL | MIC range ([1]; H. pylori isolates USA (N = 200)): ≤0.001 to 2 µg/mL | MIC range [2, 13]: ≤0.06 to 2 µg/mL | MIC range [2, 14]: ≤0.002 to 4 µg/mL | MIC range ([3]; G. vaginalis isolates China (N = 24)): ≤0.004 to 0.06 µg/mL | MIC range ([3]; G. vaginalis isolates USA (N = 101)): ≤0.004 to 0.06 µg/mL | spontaneous frequency of mutation ([4]; H. pylori MMX 3719, all concentrations tested): < 5 × 10^–9 μg/mL | resistant colonies identified, mean [4, 15]: 0 | resistant colonies identified, test 1 [4, 15]: 0 | resistant colonies identified, test 2 [4, 15]: 0 | spontaneous resistance frequency ([4]; H. pylori MMX 3719, conc. 0.5 μg/mL, inoculum 1.90 × 10^8 CFU): <5 × 10^–9 | resistant colonies identified, mean [4, 16]: 0 | resistant colonies identified, test 1 [4, 16]: 0 | resistant colonies identified, test 2 [4, 16]: 0 | spontaneous resistance frequency [4, 16]: <5 × 10^–9 | resistant colonies identified, mean [4, 17]: 0 | resistant colonies identified, test 1 [4, 17]: 0 | resistant colonies identified, test 2 [4, 17]: 0 | spontaneous resistance frequency [4, 17]: <5 × 10^–9 | resistant colonies identified, mean [4, 18]: 0 | resistant colonies identified, test 1 [4, 18]: 0 | resistant colonies identified, test 2 [4, 18]: 0 | spontaneous resistance frequency [4, 18]: <5 × 10^–9 | resistant colonies identified, test 1 ([5]; C. difficile MMX 4381, conc. 0.5 μg/mL): 0 | spontaneous resistance frequency ([5]; C. difficile MMX 4381, conc. 0.5 μg/mL, inoculum 1.23 × 10^9 CFU): 8 × 10^–10 | resistant colonies identified, mean [5, 19]: 0 | resistant colonies identified, test 1 [5, 19]: 0 | resistant colonies identified, test 2 [5, 19]: 0 | spontaneous resistance frequency [5, 19]: <8 × 10^–10 | resistant colonies identified, mean [5, 20]: 0 | resistant colonies identified, test 1 [5, 20]: 0 | resistant colonies identified, test 2 [5, 20]: 0 | spontaneous resistance frequency [5, 20]: <8 × 10^–10 | resistant colonies identified, mean [5, 21]: 0 | resistant colonies identified, test 1 [5, 21]: 0 | resistant colonies identified, test 2 [5, 21]: 0 | spontaneous resistance frequency [5, 21]: <8 × 10^–10 | spontaneous frequency of mutation ([5]; C. difficile MMX 4381, lowest concentration tested): 8 × 10^–10 | resistant colonies identified, mean [6, 22]: 0 | resistant colonies identified, test 1 [6, 22]: 0 | resistant colonies identified, test 2 [6, 22]: 0 | spontaneous resistance frequency ([6]; G. Vaginalis MMX 5973, conc. 0.5 μg/mL, inoculum 4.50 × 10^8 CFU): <2 × 10^–9 | resistant colonies identified, mean [6, 23]: 0 | resistant colonies identified, test 1 [6, 23]: 0 | resistant colonies identified, test 2 [6, 23]: 0 | spontaneous resistance frequency [6, 23]: <2 × 10^–9 | resistant colonies identified, mean [6, 24]: 0 | resistant colonies identified, test 1 [6, 24]: 0 | resistant colonies identified, test 2 [6, 24]: 0 | spontaneous resistance frequency [6, 24]: <2 × 10^–9 | resistant colonies identified, mean [6, 25]: 0 | resistant colonies identified, test 1 [6, 25]: 0 | resistant colonies identified, test 2 [6, 25]: 0 | spontaneous resistance frequency [6, 25]: <2.00 × 10^–9 | spontaneous frequency of mutation ([6]; G. vaginalis MMX 5973, all concentrations tested): < 2 × 10^–9 μg/mL | TNP-2198 concentration ([7]; ascites fluid, 24 h): BLOQ | TNP-2198 concentration ([7]; brain, 12 h): BLOQ | TNP-2198 concentration ([7]; brain, 24 h): BLOQ | TNP-2198 concentration ([7]; plasma, 24 h): BLOQ | TNP-2198 concentration ([7]; stomach content, 0.5 h): 3,264,000 ng/g | TNP-2198 concentration ([7]; stomach content, 2 h): 1,750,320 ng/g | TNP-2198 concentration ([7]; vaginal tissue, 24 h): BLOQ | mean bacterial stomach titer [8]: 1.70 log10 CFU | mortality ([9]; 5 mg/kg QD oral, days 7–9): 10–30% | survival ([9]; 5 mg/kg QD oral, during the 5-day dosing regimen): 100% | survival ([9]; 15 mg/kg QD oral days 2–6, through day 21): 100% | survival ([9]; 45 mg/kg QD oral days 2–6, through day 21): 100% | MIC90 [10]: < 1 µg/mL | fold more active than the 1:1 molar combination of the parent drugs ([11]; Mtz-resistant strain (CB1573)): 1- to 125 fold | fold more active than the 1:1 molar combination of the parent drugs ([11]; Rif-resistant strains (CB1902, CB1903 and CB1614)): 4- to 128 fold | fold more active than Rif, Rbt, or Mtz ([11]; dual Rif-resistant, Mtz-resistant strains (CB1771 and CB1893)): 32- to 64 fold

Structure (SMILES): Cc1ncc([N+](=O)[O-])n1CCO [metronidazole, reference compound]
MIC range [2, 13]: ≤0.06 to 32 µg/mL | MIC range [2, 14]: 0.12 to 4 µg/mL | mortality ([9]; 100 mg/kg QD oral, by day 4): 100%

MIC range [1, 12]: ≤0.06 to 64 µg/mL
Structure (SMILES): CO[C@H]1/C=C/O[C@@]2(C)Oc3c(C)c(O)c4c(O)c(c(/C=N/N5CCN(C)CC5)c(O)c4c3C2=O)NC(=O)/C(C)=C\C=C\[C@H](C)[C@H](O)[C@@H](C)[C@@H](O)[C@@H](C)[C@H](OC(C)=O)[C@@H]1C [rifampin, reference compound]
